T cell HTS – modulates CD8 T cell binding to vesicles; response (vesicle binding), % at 7 µM; 0.068% of 330,000 active; 2C CD8+ T cell-vesicle binding, flow cytometry; hits give low values;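 active means response, share of CD8 T cells binding vesicles, and their 90th percentile fluorescence all below set limits, cut at about 80% in these data, passing the limit was not always enough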;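 further: values below 100% mean blocked vesicle binding to the CD8+ T cells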
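Material: murine 2C transgenic CD8+ T lymphocytes / Also added: QL9-peptide-loaded Drosophila micro-vesicles bearing Ld, ICAM-1 and B7-1 / Schedule: binding step 1.5 h, 37 °C, antibody labelling 20 min, ice / Signal: flow cytometry, PE anti-B7-1 (FL2) versus Alexa647 anti-CD8 (FL8), PFA-fixed / Evaluation: percent CD8+ FL2 mean versus row control / Benchmarks: naked versus QL9-loaded vesicles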
Yeast superoxide – caloric restriction mimetics inhibiting age-related superoxide in yeast. S. cerevisiae aged cells, superoxide DHE fluorescence; hits give low values. superoxide response (% of plate mean), % at 10 µM. 0.18% of 330,000 active. AID 2690;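 active means superoxide response under a set limit, about three screen SD below normal, cut at about 65% in these data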;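 further: yeast aged for seven days with compound at 30 °C before DHE staining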
S1P3 antag – antagonists of human S1P3 receptor | Q99500 | CHO S1P3 NFAT-BLA reporter, FRET fluorescence, antagonist mode | inhibition, % at 4.98 µM | 0.27% of 170,000 active;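 active means inhibition above the plate cutoff, the mean inhibition of test wells on that plate plus 3 SD, cut at about 28% in these data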;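 further: cells challenged with S1P at its EC80 of 0.8 µM; blue over green emission ratio from cleaved BLA substrate after 4 h stimulation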
Target sequence (Q99500 whole entry, looked up): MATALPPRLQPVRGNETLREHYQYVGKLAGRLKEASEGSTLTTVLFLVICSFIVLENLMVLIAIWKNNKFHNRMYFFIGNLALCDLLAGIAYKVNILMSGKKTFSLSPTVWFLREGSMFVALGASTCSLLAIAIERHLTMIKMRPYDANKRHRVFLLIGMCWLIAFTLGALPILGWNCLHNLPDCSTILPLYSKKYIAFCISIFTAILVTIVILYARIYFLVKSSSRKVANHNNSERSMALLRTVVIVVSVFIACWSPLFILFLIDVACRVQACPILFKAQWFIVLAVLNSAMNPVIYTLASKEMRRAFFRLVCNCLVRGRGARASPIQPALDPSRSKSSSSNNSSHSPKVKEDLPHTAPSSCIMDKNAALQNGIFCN
CR mimetic CP – yeast aging superoxide inhibition, cherry pick confirmation; shares compounds with Yeast superoxide; S. cerevisiae aging, superoxide DHE fluorescence; hits give low values; 1% of 850 active; superoxide response (% of plate), % at 10 µM; AID 434994;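 active means superoxide signal below 65% of the plate average of sample wells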;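 further: cells aged with compound for 7 days at 30 degrees C before staining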
DHE fluor count – counter-screen for compounds affecting DHE oxidation and fluorescence in yeast. shares compounds with Yeast superoxide. S. cerevisiae BY4741, flow cytometry; hits give low values. fluorescence response, % at 10 µM. 850 tested, under 10 active. AID 435000;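 active means fluorescence response below 15%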;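 further: lower means stronger quenching of DHE signal or ROS scavenging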
Large screens that a line does not name were inactive (follow-up assays come after a bar, where shown). Only some compounds are listed: those with a hit (about 0.41% of all), similar ones and a draw of the others.

Cc1sc2ncnc(N3CCC(C(=O)Nc4sc5c(c4C(N)=O)CCC(C)C5)CC3)c2c1C (stereo not given)	none (no result: S1P3 antag)
Cc1ccc(S(=O)(=O)N(C)c2ccc(C(=O)O)cc2)cc1	none
CCCC(=O)Nc1ccc(-c2ccc(NC(=O)CCC)cc2)cc1	none
CN(CCCCCCCCCCN(C)C(=O)Oc1cccc([N+](C)(C)C)c1)C(=O)Oc1cccc([N+](C)(C)C)c1	none (no result: S1P3 antag)
COc1ccc(C(C)NC(=O)c2ccncc2)cc1OC (stereo not given)	none (no result: S1P3 antag)
CCOc1ccccc1N(CC(=O)OC)S(=O)(=O)c1ccccc1	none
O=C(Nc1ccc(S(=O)(=O)N2CCCC2)cc1)c1cc(F)c(F)cc1Cl	none (no result: S1P3 antag)
COc1ccc(/C=N/NC(=O)c2cccnc2)cc1	Yeast superoxide 54 (no result: S1P3 antag) | CR mimetic CP inactive | DHE fluor count inactive
Cc1cc(C)n(-c2nnc(NCc3ccc(Cl)cc3)nn2)n1	none
CN(C)S(=O)(=O)c1cccc(NC(=O)C2CCN(S(=O)(=O)c3cccs3)CC2)c1	none (no result: S1P3 antag)
C[C@]12CCC(=O)CC1CCC1C2CC[C@@]2(C)C1CC[C@@]21CCO1 (stereo not given in full)	none (no result: S1P3 antag)
Cc1[nH][nH]c(=O)c1C(c1ccc(O)c(Br)c1)c1c(C)[nH][nH]c1=O	Yeast superoxide 56 (no result: S1P3 antag) | CR mimetic CP inactive | DHE fluor count inactive
CCCN1CCN(S(=O)(=O)c2ccc3c(c2)CCC(=O)N3)CC1	none (no result: S1P3 antag)
C=CCNC(=O)C1CC(=O)N(c2ccc(OCC(=O)Nc3ccc(C)cc3)cc2)C1 (stereo not given)	none
COC(=O)CN(c1ccccc1)S(=O)(=O)c1ccccc1	none | CR mimetic CP inactive | DHE fluor count inactive
Clc1ccc(/C=C/c2nc(Cl)c(-c3ccc(Cl)cc3)c(Cl)n2)cc1	Yeast superoxide 63 | CR mimetic CP inactive | DHE fluor count inactive
O=C(NCc1ccccc1)C12CC3CC(CC(Br)(C3)C1)C2	none (no result: S1P3 antag)
COc1ccc(CC(=O)NCC2CCCN(Cc3ccc(SC)cc3)C2)cc1 (stereo not given)	none (no result: S1P3 antag)
O=C(CN1CCN(c2ccccn2)CC1)Nc1ccc2ccccc2c1	none
COC(=O)CN(c1ccccc1F)S(=O)(=O)c1ccc(C)cc1	none
CC(Oc1ccccc1Cl)C(=O)N1CCCN(C)CC1 (stereo not given)	none (no result: S1P3 antag)
CC(C)C(=O)Nc1ncc(Cc2cccc(Cl)c2)s1	none
O=C(CSc1ncn[nH]1)NCc1ccccc1Cl	none (no result: S1P3 antag)
CCn1c(C)nc2c(=O)oc3ccccc3c21	Yeast superoxide 65 | CR mimetic CP inactive | DHE fluor count inactive
CCC(=O)N(Cc1cc(=O)[nH]c2ccccc12)c1ccc(C)cc1C	none (no result: S1P3 antag)
CCOC(=O)c1c(NC(=O)C2C3CCC(O3)C2C(=O)O)sc(C)c1-c1ccc(C)cc1 (stereo not given)	none (no result: S1P3 antag)
Cc1cccc(-c2cc3nc(-c4ccccc4)cc(=O)n3[nH]2)c1	none (no result: S1P3 antag) | CR mimetic CP inactive | DHE fluor count inactive
CCCn1c2ccccc2c2cnn(CC(=O)NC3CCCCC3)c(=O)c21	none (no result: S1P3 antag)
C#CCSc1nnc(-c2ccc(C)cc2)o1	none (no result: S1P3 antag) | CR mimetic CP inactive | DHE fluor count inactive
CC(=O)c1c(OC(=O)c2ccccc2)ccnc1C(F)(F)F	none (no result: S1P3 antag)
Cc1nc(-c2ccc(F)cc2)c(CC(=O)Nc2ccc(C)c(S(=O)(=O)N3CCOCC3)c2)s1	none (no result: S1P3 antag)
O=C(NCc1ccc(Cl)cc1)c1ccc(NC(=O)C2CCCO2)cc1 (stereo not given)	none (no result: S1P3 antag)
COc1ccc(C(=O)Oc2ccc(/C=N/NC(=O)c3cccnc3)cc2OC)cc1	none (no result: S1P3 antag)
CCc1c(C)nc2cc(-c3ccccc3)[nH]n2c1=O	none (no result: S1P3 antag) | CR mimetic CP inactive | DHE fluor count inactive
CCOc1ccc(C(=O)Nc2ccc(NC(=O)c3ccccc3)c(C)c2)cc1[N+](=O)[O-]	none (no result: S1P3 antag)
Cc1ccsc1CNS(=O)(=O)c1ccc(F)cc1	Yeast superoxide 60 (no result: S1P3 antag) | CR mimetic CP inactive | DHE fluor count inactive
NNC(=O)CCn1c2ccccc2c2ccccc21	none | CR mimetic CP inactive | DHE fluor count inactive
COc1ccc(C(CNC(=O)C(CCSC)NC(=O)c2ccccc2Cl)N2CCCCC2)cc1 (stereo not given)	none (no result: S1P3 antag)
COc1ccc(NC(=O)CN(C)C(=O)Cc2ccc(S(=O)(=O)N3CCOCC3)s2)cc1	none (no result: S1P3 antag)
NC(=O)N/N=C/c1ccc(-c2ccc([N+](=O)[O-])cc2)o1	none
Cc1ccc(C)c(-n2c(-c3ccc(Br)cc3)csc2=NC(=O)c2ccccc2F)c1	Yeast superoxide 53 | CR mimetic CP inactive | DHE fluor count inactive
C=CCNC(=O)C1CC(=O)N(c2ccc(OCC(=O)Nc3ccc(CC)cc3)cc2)C1 (stereo not given)	Yeast superoxide 58 (no result: S1P3 antag) | CR mimetic CP inactive | DHE fluor count inactive
Cc1ccc(S(=O)(=O)N2CCN=C2SCc2ccccc2)cc1	Yeast superoxide 63 | CR mimetic CP inactive | DHE fluor count inactive
O=C(COc1ccc(F)cc1Cl)NC1CCCCCC1	none (no result: S1P3 antag)
Cc1cc2ccccn2c1C(=O)c1ccccc1F	Yeast superoxide 62 (no result: S1P3 antag) | CR mimetic CP inactive | DHE fluor count inactive
N#C/C(=C/c1cccs1)c1nc2ccccc2[nH]1	Yeast superoxide 60 | CR mimetic CP inactive | DHE fluor count inactive
CCOC(=O)COc1cccc2c(=O)n(CC(=O)NCc3ccccc3)ccc12	none
C=CCc1c(C)nc2cc(-c3ccc(C)cc3)[nH]n2c1=O	none (no result: S1P3 antag)
COc1cccc(C(C)NC(=O)C2CCCC2)c1 (stereo not given)	none (no result: S1P3 antag)
COCCn1c(SCC(=O)Nc2cc(C)cc(C)c2)nc2ccccc2c1=O	none (no result: S1P3 antag)
Cc1ccc(S(=O)(=O)N(C)c2ccc(N)cc2)cc1	none (no result: S1P3 antag) | CR mimetic CP inactive | DHE fluor count inactive
C=CCNc1nc(-c2ccc(Cl)cc2)cs1	none (no result: S1P3 antag)
COc1ccc(S(=O)(=O)N2CCC3(CC2)CC(=O)c2ccccc2O3)cc1C	Yeast superoxide 65 (no result: S1P3 antag) | CR mimetic CP inactive | DHE fluor count inactive
O=C(COC(=O)COc1ccccc1)NC1CCS(=O)(=O)C1 (stereo not given)	none (no result: S1P3 antag)
CN1CCN(C2=Cc3cc(Cl)ccc3Sc3cc(F)ccc32)CC1	Yeast superoxide 60 (no result: S1P3 antag) | CR mimetic CP inactive | DHE fluor count inactive
O=C1c2cccc3c(N4CCCCC4)ccc(c23)C(=O)N1c1ccc(O)cc1	none
COCCn1c(SCC(=O)Nc2ccc(NC(C)=O)cc2)nc2ccccc2c1=O	Yeast superoxide 51 (no result: S1P3 antag) | CR mimetic CP inactive | DHE fluor count inactive
C[C@]12CCC3C(CC[C@H]4CCCC[C@]34C)C1CC[C@@]2(O)CNCCO (stereo not given in full)	none (no result: S1P3 antag) | CR mimetic CP inactive | DHE fluor count inactive
Cc1ccc(Cl)cc1NS(=O)(=O)c1cn(C)nc1C	Yeast superoxide 61 (no result: S1P3 antag) | CR mimetic CP inactive | DHE fluor count inactive
CC(=O)Nc1ccc(S(=O)(=O)N2CCN=C2SCc2ccc(C)cc2)cc1	none (no result: S1P3 antag)
COc1cccc(NC(=O)CN2CCN(CC(=O)Nc3ccc(F)cc3)CC2)c1	Yeast superoxide 61 (no result: S1P3 antag) | CR mimetic CP inactive | DHE fluor count inactive
CCCOC(=O)c1c(-c2ccccc2)nc(CC)c(C(=O)SCC)c1CCC	none (no result: S1P3 antag)
Cc1cc(C)cc(NC(=O)C(OC(=O)c2ccc(NC(=O)CC#N)cc2)c2ccccc2)c1 (stereo not given)	none (no result: S1P3 antag)
CSc1ncccc1C(=O)OCC(=O)Nc1ccc(C)c(S(=O)(=O)N2CCOCC2)c1	none (no result: S1P3 antag)
Cc1ccc(S(=O)(=O)NCc2ccccn2)c(C)c1C	none (no result: S1P3 antag)
O=C1COc2ccc(C(=O)COC(=O)c3ccc(F)cc3Cl)cc2N1	none (no result: S1P3 antag)
CN(Cc1ccccc1)C(=O)CCC1CCN(S(=O)(=O)N(C)C)CC1	none (no result: S1P3 antag)
COc1ccc(Cl)cc1NS(=O)(=O)c1cn(C)nc1C	none (no result: S1P3 antag)
Cc1nn(-c2nnc(NCc3ccccc3)nn2)c(C)c1Br	Yeast superoxide 63 | CR mimetic CP inactive | DHE fluor count inactive

Bioassay records from PubChem BioAssay.
